Variants at the floor of the assay were thinned out.
B1: tRNA (parent)
chain: GUUCCGUUGGCGUAAUGGUAACGCGUCUCCCUCCUAAGGAGAAGACUGCGGGUUCGAGUCCCGUACGGAACG

Variants of: B1
Test: yeast fitness relative to wild type (ratio to wild type); higher = fitter; tRNA-Arg(CCU), competitive growth, 37 C, YPD
Summary of the method: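 Changes in genotype frequencies gave Darwinian fitness relative to wild type. Frequencies were read by 100-nucleotide paired-end sequencing of gene amplicons before and after pooled Saccharomyces cerevisiae strains, carrying tRNA-Arg(CCU) gene variants at the native locus, were competed in YPD at 37°C for 24 hours in six replicates. A genotype was kept only with ≥ 100 starting reads, and estimates < 0.5 were set to 0.5.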

Variant	yeast fitness
U2A C11G C34U A42U G68A	≤ 0.5
U2A C11G C49A A70G	≤ 0.5
U2A C11G C49A C60U G68C	0.608
U2A C11G C61A	≤ 0.5
U2A C11G G17A A20U C33G G38C	≤ 0.5
U2A C11G G17A A20U C33G G38C A70G	≤ 0.5
U2A C11G G25A A40U C49A C55U	≤ 0.5
U2A C11G G25A C49A	0.553
U2A C11G U28A A65G	≤ 0.5
U2A C11G U47A	≤ 0.5
U2A C11G U47A G48A C66U A70U	≤ 0.5
U2A C11G U54C C61G	≤ 0.5
U2A C11U A14U U19G	≤ 0.5
U2A C11U A70C	0.587
U2A C11U C29G A37C A42U A57G G67A	≤ 0.5
U2A C11U G23C C27A A69U	≤ 0.5
U2A C11U G23C C27A G50U	≤ 0.5
U2A C11U G48C	≤ 0.5
U2A C11U G58C	0.678
U2A C11U U19G	0.647
U2A C11U U19G C55U	0.571
U2A C22A A65C	≤ 0.5
U2A C22A A65U	≤ 0.5
U2A C22A C49G	≤ 0.5

Variant	yeast fitness
U2A C22G	0.888
U2A C22G G25C C61G	0.703
U2A C22G G25C C61U	≤ 0.5
U2A C22G G63A	0.568
U2A C22U	0.796
U2A C22U A40C	0.631
U2A C22U A43U	0.533
U2A C22U U32A A65G	≤ 0.5
U2A C24A	0.662
U2A C24A A36G A45G	≤ 0.5
U2A C24A A42U	≤ 0.5
U2A C24A A45G	0.568
U2A C24A C30U	≤ 0.5
U2A C24G A42U	0.812
U2A C24G A43U C46U A57G	≤ 0.5
U2A C24G G25A C61G G67C G68A	≤ 0.5
U2A C24G G63A	0.551
U2A C24G G63C G67C A69U	≤ 0.5
U2A C24G U32A G58C G63C	≤ 0.5
U2A C24G U32A U54C G56A	≤ 0.5
U2A C24U A42C C62G	≤ 0.5
U2A C24U C30U C34U G52A	≤ 0.5
U2A C24U C30U C34U G52A C61A	≤ 0.5
U2A C24U C30U C34U G52A C66G	≤ 0.5

Variant	yeast fitness
U2A C27A	0.894
U2A C27A C60U A69G	0.514
U2A C27A C60U U64C A69G	≤ 0.5
U2A C27G A36G	≤ 0.5
U2A C27G A37C C55U C62G C66G	≤ 0.5
U2A C27G C31U	0.539
U2A C27U	0.982
U2A C27U C29U C62U	≤ 0.5
U2A C27U C34A	≤ 0.5
U2A C27U U47G C55G G58C	≤ 0.5
U2A C29A A45U	0.542
U2A C29A A45U G67C	≤ 0.5
U2A C29A C30U C46U G58C	≤ 0.5
U2A C29G C30G C49A G56C C61U	0.749
U2A C29G U47G C49G U54G	≤ 0.5
U2A C29U	0.884
U2A C30A C61U	≤ 0.5
U2A C30G A37U U53A C55U A57U	0.574
U2A C30G G58C C66G	≤ 0.5
U2A C30G U53C A57U C60U	≤ 0.5
U2A C30U	0.812
U2A C30U A42G C60G C62G A65G	0.595
U2A C30U A57G	≤ 0.5
U2A C30U C46A U54A A57G	≤ 0.5

Variant	yeast fitness
U2A C30U G44C G51A C61U	≤ 0.5
U2A C30U U32A C62G	≤ 0.5
U2A C31A A69U	0.604
U2A C31A G48A	0.619
U2A C31G A65U A69C	≤ 0.5
U2A C31G A65U G67C	≤ 0.5
U2A C31G C49U G51A G63A	≤ 0.5
U2A C31G C60G U64G	0.532
U2A C31G G39C C49U C60G	≤ 0.5
U2A C31G U32G	0.526
U2A C31U A40C C55G G68A A69U	≤ 0.5
U2A C31U U35C A45U	≤ 0.5
U2A C33A	0.721
U2A C33A C34U G56A A69C	≤ 0.5
U2A C33A C55A G63A	0.513
U2A C33A C55G A69C	≤ 0.5
U2A C33G A36C	≤ 0.5
U2A C33G A42C	0.509
U2A C33G C46A C66A	≤ 0.5
U2A C33G G51C C66G G67A A69C	≤ 0.5
U2A C33U	0.636
U2A C33U A37C	0.532
U2A C34G A37U A40U C66U	≤ 0.5
U2A C34G A40C C46G	0.516

Variant	yeast fitness
U2A C34G G58C C66U	≤ 0.5
U2A C34U	0.743
U2A C46A A70C	0.705
U2A C46A G51C	0.599
U2A C46G	0.829
U2A C46G C49U	0.686
U2A C46G C61U	0.804
U2A C49A	0.637
U2A C49G	0.812
U2A C49U A57U	≤ 0.5
U2A C60A	0.645
U2A C60G A70C	0.532
U2A C60G A70U	≤ 0.5
U2A C60G G63C	≤ 0.5
U2A C60U A65U	≤ 0.5
U2A C60U A65U A70U	≤ 0.5
U2A C61U G67C	≤ 0.5
U2A C66A	0.704
U2A C66U A70C	0.641
U2A C66U G67A	0.601
U2A G6A A36C	0.666
U2A G6A A40U C46A	0.596
U2A G6A C11G A42U A65G C66G G68A	≤ 0.5
U2A G6A C11G C49U A65U	≤ 0.5

Variant	yeast fitness
U2A G6A C11G C49U G58C	≤ 0.5
U2A G6A C11G C49U G58C A69U	≤ 0.5
U2A G6A C11G C49U G58C G68U	≤ 0.5
U2A G6A C11G U28G C34G G44C C61G	≤ 0.5
U2A G6A C11U C31G G51A G67A	≤ 0.5
U2A G6A C27G A42U A43U	≤ 0.5
U2A G6A C33G C34G C61A	≤ 0.5
U2A G6A U7C A15C C29G C33U	≤ 0.5
U2A G6A U7C G25A A36U C60A C62G	≤ 0.5
U2A G6A U16C C24U G38C A65C	≤ 0.5
U2A G6C C33U A40G	0.547
U2A G6C G52A	≤ 0.5
U2A G6C U7C A43C C46U G63C C66U	≤ 0.5
U2A G6C U7C C30A G44A C66A	0.576
U2A G6C U16C C24U	0.523
U2A G6C U16C C24U A36G	≤ 0.5
U2A G9A A37G A65C	≤ 0.5
U2A G9A A37G U47C A65C	≤ 0.5
U2A G9A A45C	0.682
U2A G9A C11U A40U A42C A45G G50C C61U C66U	≤ 0.5
U2A G9A C31U C46G C49U C66G	≤ 0.5
U2A G9A C33U G38C A40U A42C	≤ 0.5
U2A G9A C34U C49G G52C C55U C62G	≤ 0.5
U2A G9A G48C G50A	≤ 0.5

Variant	yeast fitness
U2A G9A U13A C24A A45C	0.536
U2A G9A U13A C24A A45C U64A	0.537
U2A G9A U13A U35G A70C	≤ 0.5
U2A G9A U19A A20U	0.622
U2A G9A U19C	1.03
U2A G9A U19C A69C	0.685
U2A G9C	0.716
U2A G9C A14C C34U A65U	≤ 0.5
U2A G9C G17A	≤ 0.5
U2A G9C G17A C60G	0.572
U2A G9C U16G C24U G68C	≤ 0.5
U2A G9C U16G U32G G52A G63C C66U	≤ 0.5
U2A G9U A20G	≤ 0.5
U2A G10A C49A U53C C62G	≤ 0.5
U2A G10A U26A C66U	≤ 0.5
U2A G10C	0.673
U2A G10C C27A A37U C49A G56A	≤ 0.5
U2A G12A	0.886
U2A G12A A20G U26C C31G C33U A42U	≤ 0.5
U2A G12A A21C G48C	≤ 0.5
U2A G12A C30A A43U C60A G67A	≤ 0.5
U2A G12C C29U C33G	≤ 0.5
U2A G12C C29U G51A G56A A57G G63C	≤ 0.5

Reference: the RNAGym collection of RNA variant scans (doi:10.1126/science.aae0568)
